Experimental data published in ChEMBL document CHEMBL1129933, “Tyrosine kinase inhibitors. 6. Structure-activity relationships among N- and 3-substituted 2,2'-diselenobis(1H-indoles) for inhibition of protein tyrosine kinases and comparative in vitro and in vivo studies against selected sulfur congeners” (J Med Chem, 1997).

Columns and labels:
[1] = target: T1, Epidermal growth factor receptor (Homo sapiens, UniProt P00533); experiment: Inhibition of epidermal growth factor receptor (EGFr)
[2] = target: T2, Platelet-derived growth factor receptor beta (Mus musculus, UniProt P05622); experiment: Inhibition of Platelet-derived growth factor receptor beta (PDGFr)
T2 sequence (P05622 whole entry): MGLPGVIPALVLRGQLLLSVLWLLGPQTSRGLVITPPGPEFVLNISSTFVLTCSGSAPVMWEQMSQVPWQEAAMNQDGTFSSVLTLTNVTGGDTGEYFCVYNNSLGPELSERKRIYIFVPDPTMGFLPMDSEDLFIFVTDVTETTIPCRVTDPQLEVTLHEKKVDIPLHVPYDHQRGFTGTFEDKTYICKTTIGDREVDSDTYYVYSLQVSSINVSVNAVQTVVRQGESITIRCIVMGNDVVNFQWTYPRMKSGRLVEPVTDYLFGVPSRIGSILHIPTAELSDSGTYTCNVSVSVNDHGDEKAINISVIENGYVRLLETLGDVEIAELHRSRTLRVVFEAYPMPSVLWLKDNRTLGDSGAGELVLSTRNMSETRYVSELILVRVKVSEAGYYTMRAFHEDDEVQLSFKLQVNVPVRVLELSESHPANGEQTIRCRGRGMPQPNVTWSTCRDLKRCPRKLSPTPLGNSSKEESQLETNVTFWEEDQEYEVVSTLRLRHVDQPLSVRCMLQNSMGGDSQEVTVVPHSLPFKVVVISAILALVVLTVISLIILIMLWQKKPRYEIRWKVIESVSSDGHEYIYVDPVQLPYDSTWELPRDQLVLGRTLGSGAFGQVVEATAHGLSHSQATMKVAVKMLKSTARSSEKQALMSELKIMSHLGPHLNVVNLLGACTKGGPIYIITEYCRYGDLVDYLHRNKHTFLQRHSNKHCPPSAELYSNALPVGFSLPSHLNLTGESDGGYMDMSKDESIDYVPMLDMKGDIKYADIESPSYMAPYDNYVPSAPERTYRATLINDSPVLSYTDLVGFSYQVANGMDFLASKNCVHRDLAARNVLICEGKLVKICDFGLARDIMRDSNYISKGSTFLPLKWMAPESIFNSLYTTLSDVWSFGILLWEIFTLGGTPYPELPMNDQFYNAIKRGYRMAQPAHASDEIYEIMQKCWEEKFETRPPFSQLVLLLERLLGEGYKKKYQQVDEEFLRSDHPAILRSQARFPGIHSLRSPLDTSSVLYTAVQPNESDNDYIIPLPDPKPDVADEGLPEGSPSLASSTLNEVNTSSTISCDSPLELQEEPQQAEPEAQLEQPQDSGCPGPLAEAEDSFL
Method in brief: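 Full-length mouse PDGF-β receptor was overexpressed in baculovirus-infected insect cells and assayed as cell lysates. Read-out was 32P-phosphate transfer from ATP into TCA-precipitable poly(Glu,Tyr) 4:1. IC50 values are means of duplicates from at least two separate experiments.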

[3] = Inhibition of Src tyrosine kinase
Method in brief: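 v-src protein came from baculovirus-infected insect cells. Kinase activity was measured as 32P incorporation from ATP into TCA-precipitable random Glu/Tyr (4:1) copolymer. IC50 values are means of duplicates from at least two separate experiments.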

[4] = target: T1, Epidermal growth factor receptor; experiment: Inhibition of epidermal growth factor receptor (EGFr) using peptide substrate
Method in brief: (§1)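 EGFr came from membrane vesicles shed by human A431 carcinoma cells. Activity was measured as 32P-phosphate transfer from ATP into a TCA-precipitable glutamate/tyrosine (4:1) random copolymer. ATP or peptide polymer substrate was varied. Ki was obtained by nonlinear regression with Cleland's equations, comparing slope and intercept determinations to assign the inhibition type.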

[5] = target: T1, Epidermal growth factor receptor; experiment: Inhibition of epidermal growth factor receptor (EGFr) using ATP substrate; method in brief: as §1
[6] = Inhibition of mouse Swiss 3T3 fibroblasts proliferation; format: functional, cell-based
Method in brief: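 Swiss 3T3 mouse fibroblast growth assay. IC50 is the concentration reducing cell growth rate by 50%, as the mean of duplicates from at least two separate experiments.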

[7] = Inhibition of Src tyrosine kinase using peptide substrate
Method in brief: (§2)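 v-src kinase inhibition kinetics were run with either ATP or the Glu/Tyr peptide polymer substrate varied. Ki (µM) was obtained by nonlinear regression using Cleland's equations. Inhibition type was assigned by comparing Ki values from slope and intercept determinations.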

[8] = Inhibition of Src tyrosine kinase using ATP substrate; method in brief: as §2
A-431 [9] = experiment: In vivo activity against human A431 epidermoid xenograft, weight change after 0.5 mg/kg/day sc dose for 1-27 days; format: functional, organism-based
Method in brief: (§3)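 Nude mice (NCr nu/nu, 18-22 g) bearing sc A431 fragments in the right axilla (day 0) received continuous sc infusion from an Alzet miniosmotic pump implanted under ketamine-xylazine. Pumps were removed or replaced under lidocaine-epinephrine for longer therapy, in 7-day and 27-day studies. Daily dose was the maximum deliverable without significant precipitation. Weight change was taken as the maximum treatment-related loss.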

C6 [10] = experiment: In vivo activity against C6 glioma xenograft, net cell kill at 1.8 mg/kg administered intraperitoneally for 9 days; format: functional; conditions: route intraperitoneal
Method in brief: (§4)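 […] C6 glioma xenograft, serially passaged in NCr nu/nu nude mice, implanted sc as tumor fragments in the right axilla on day 0. Mice weighed 18-22 g and were randomized. Dosing was ip bolus on a d1-9 daily schedule in 10% DMA in 50 mM lactic acid buffer, pH 4.0, by average cage weight. Weight change is the maximum treatment-related weight loss in the growth delay assay.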

[11] = target: T2, Platelet-derived growth factor receptor beta; experiment: Inhibition of platelet-derived growth factor receptor (PDGFr) autophosphorylation; format: functional
Method in brief: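 Swiss 3T3 fibroblasts were treated 2 h with a range of compound concentrations, then stimulated 5 min with growth factor. Receptor tyrosine phosphorylation was assessed by cell extraction and western blotting.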

A-431 [12] = experiment: In vivo activity against human A431 epidermoid xenograft, weight change after 0.5 mg/kg/day sc dose for 9-15 days; format: functional; conditions: route subcutaneous; method in brief: as §3
[13] = target: Epidermal growth factor receptor (Mus musculus) (UniProt Q01279); experiment: Inhibition of epidermal growth factor receptor (EGFr) autophosphorylation
Sequence of Epidermal growth factor receptor (Mus musculus) (Q01279 whole entry, looked up): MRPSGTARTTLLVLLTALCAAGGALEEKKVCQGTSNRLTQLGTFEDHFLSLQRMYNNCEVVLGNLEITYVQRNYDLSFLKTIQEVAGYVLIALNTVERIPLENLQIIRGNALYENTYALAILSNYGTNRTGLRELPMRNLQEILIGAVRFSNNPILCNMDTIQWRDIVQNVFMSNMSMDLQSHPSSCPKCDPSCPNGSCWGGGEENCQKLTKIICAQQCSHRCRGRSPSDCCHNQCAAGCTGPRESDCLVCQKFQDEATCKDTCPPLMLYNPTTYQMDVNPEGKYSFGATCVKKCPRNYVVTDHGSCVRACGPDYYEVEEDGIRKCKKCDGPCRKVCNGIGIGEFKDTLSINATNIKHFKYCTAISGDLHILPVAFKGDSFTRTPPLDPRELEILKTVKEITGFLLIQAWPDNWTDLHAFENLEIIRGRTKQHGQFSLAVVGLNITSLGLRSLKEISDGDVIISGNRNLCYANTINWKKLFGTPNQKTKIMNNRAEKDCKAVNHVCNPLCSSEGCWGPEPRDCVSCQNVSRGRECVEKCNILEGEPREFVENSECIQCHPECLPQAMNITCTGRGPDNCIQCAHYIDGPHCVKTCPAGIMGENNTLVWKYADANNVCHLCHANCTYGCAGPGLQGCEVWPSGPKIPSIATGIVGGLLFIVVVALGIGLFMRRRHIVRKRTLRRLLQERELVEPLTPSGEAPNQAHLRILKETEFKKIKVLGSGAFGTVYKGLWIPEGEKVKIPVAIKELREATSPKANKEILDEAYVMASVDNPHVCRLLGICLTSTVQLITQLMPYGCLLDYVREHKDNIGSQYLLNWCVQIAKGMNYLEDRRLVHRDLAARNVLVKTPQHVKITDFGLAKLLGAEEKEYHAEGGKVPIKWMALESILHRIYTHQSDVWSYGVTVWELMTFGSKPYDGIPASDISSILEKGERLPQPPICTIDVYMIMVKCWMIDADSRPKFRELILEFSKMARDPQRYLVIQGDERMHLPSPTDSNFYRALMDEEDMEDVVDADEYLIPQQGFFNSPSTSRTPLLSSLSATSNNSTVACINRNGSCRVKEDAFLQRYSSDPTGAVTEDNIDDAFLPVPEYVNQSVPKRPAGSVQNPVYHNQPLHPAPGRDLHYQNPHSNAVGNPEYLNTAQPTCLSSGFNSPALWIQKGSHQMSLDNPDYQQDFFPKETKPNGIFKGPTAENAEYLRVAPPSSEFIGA

A-431 [14] = experiment: In vivo activity against human A431 epidermoid xenograft, tumor growth delay (T-C, days) at 0.5 mg/kg/day administered subcutaneously for 1-27 days; conditions: route subcutaneous
[15] = Inhibition of RNA synthesis; format: functional
Method in brief: (§5)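 Log-phase cells were drug-treated for 2 h, then exposed for 2 h to 1 µM [methyl-3H]thymidine (DNA), [5-3H]uridine (RNA) or (S)-[4,5-3H]leucine (protein), each at 1 µCi/nmol. Cells were trypsinized into ice-cold 15% TCA, and precipitates were collected on glass-fibre filters, washed, and counted by scintillation.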

A-431 [16] = experiment: In vivo activity against human A431 epidermoid xenograft, tumor growth delay (T-C) at 0.5 mg/kg/day administered subcutaneously for 9-15 days; conditions: route subcutaneous
A-431 [17] = experiment: In vivo activity against human A431 epidermoid xenograft, net cell kill at 0.5 mg/kg/day administered subcutaneously for 9-15 days; format: functional; conditions: route subcutaneous
Method in brief: (§6)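 Nude mice (NCr nu/nu), 18-22 g, randomized, implanted sc in the right axilla with serially passaged A431 tumor fragments on day 0. Dosing was by ip bolus or continuous sc Alzet miniosmotic pump infusion, by average cage weight. Vehicle was distilled H2O or 10% DMA in 50 mM lactic acid buffer, pH 4.0, depending on compound. Net cell kill = net log reduction in tumor burden between first and last treatments.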

[18] = Inhibition of protein synthesis; format: functional; method in brief: as §5
A-431 [19] = experiment: In vivo activity against human A431 epidermoid xenograft, net cell kill at 0.5 mg/kg/day administered subcutaneously for 1-27 days; format: functional; conditions: route subcutaneous; method in brief: as §6
C6 [20] = experiment: In vivo activity against C6 glioma xenograft, weight change after 1.8 mg/kg ip dose for 9 days; format: functional; conditions: route intraperitoneal; method in brief: as §4
C6 [21] = experiment: In vivo activity against C6 glioma xenograft, tumor growth delay (T-C, days) at 1.8 mg/kg ip dose for 9 days; conditions: route intraperitoneal
[22] = Inhibition of DNA synthesis; format: functional; method in brief: as §5
[23] = target: Fibroblast growth factor receptor (Mus musculus, UniProt P21803+Q03142+P16092+Q61851); experiment: Inhibition of fibroblast growth factor (bFGF)-mediated autophosphorylation of FGF-R in Swiss 3T3 mouse fibroblasts; format: functional
Method in brief: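 Swiss 3T3 fibroblasts were treated 2 h with a range of compound concentrations, then stimulated for 5 min with growth factor (bFGF). Receptor tyrosine phosphorylation was read by extraction and western blotting.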

T1 sequence (P00533 whole entry): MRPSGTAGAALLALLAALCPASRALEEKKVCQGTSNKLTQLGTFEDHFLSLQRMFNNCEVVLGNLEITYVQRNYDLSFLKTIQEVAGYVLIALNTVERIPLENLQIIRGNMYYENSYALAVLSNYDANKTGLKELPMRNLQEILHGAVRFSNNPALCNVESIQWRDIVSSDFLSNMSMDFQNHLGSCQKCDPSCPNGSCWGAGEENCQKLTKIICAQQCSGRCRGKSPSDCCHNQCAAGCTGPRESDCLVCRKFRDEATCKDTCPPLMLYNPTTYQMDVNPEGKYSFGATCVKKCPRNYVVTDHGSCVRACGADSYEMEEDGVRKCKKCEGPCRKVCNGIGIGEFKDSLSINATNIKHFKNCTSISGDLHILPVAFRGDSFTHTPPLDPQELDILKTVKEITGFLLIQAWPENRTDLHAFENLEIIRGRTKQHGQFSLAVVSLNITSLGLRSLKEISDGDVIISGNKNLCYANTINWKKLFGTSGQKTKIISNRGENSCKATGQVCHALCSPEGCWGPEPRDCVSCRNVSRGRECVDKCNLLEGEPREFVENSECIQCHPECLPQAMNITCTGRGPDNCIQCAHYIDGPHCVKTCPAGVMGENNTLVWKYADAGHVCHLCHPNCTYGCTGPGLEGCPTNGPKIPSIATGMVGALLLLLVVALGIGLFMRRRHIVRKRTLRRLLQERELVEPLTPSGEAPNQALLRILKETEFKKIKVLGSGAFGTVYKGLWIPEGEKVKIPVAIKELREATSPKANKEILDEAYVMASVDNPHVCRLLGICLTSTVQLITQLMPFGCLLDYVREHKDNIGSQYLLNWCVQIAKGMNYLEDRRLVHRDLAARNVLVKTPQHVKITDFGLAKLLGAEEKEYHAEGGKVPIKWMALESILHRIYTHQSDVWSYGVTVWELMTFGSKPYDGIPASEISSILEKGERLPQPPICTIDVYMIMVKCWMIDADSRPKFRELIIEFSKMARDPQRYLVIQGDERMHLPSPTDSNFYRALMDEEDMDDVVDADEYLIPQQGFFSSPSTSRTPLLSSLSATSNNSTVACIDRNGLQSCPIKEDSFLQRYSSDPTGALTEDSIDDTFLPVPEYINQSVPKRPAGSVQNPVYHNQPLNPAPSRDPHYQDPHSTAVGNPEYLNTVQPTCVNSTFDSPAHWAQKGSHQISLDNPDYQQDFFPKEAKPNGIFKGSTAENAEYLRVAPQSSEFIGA

O=C(NCc1ccccc1)[C@H](Cc1c([Se][Se]c2[nH]c3ccccc3c2C[C@@H](NC(=O)C(F)(F)F)C(=O)NCc2ccccc2)[nH]c2ccccc12)NC(=O)C(F)(F)F
IC50 [1]: 7 µM | IC50 [2]: > 50 µM | IC50 [3]: 6.2 µM

N[C@H](Cc1c([Se][Se]c2[nH]c3ccccc3c2C[C@H](N)C(=O)NCc2ccccc2)[nH]c2ccccc12)C(=O)NCc1ccccc1 (stereo in doubt; 34)
IC50 [1]: 1.3 µM | Ki [4]: 5.6 µM | IC50 [2]: 25.5 µM | IC50 [3]: 3.8 µM | Ki [5]: 2.7 µM | IC50 [6]: 0.6 µM

CNC(=O)c1c([Se][Se]c2c(C(=O)NC)c3ccccc3n2C)n(C)c2ccccc12
IC50 [1]: 6.1 µM | Ki [4]: 3.9 µM | Ki [7]: 0.6 µM | IC50 [2]: 4.7 µM | IC50 [3]: 0.4 µM | Ki [8]: 0.8 µM | Ki [5]: 3.1 µM | IC50 ([6]; Mus musculus): 5.5 µM

CCN(CC)CCNC(=O)c1c([Se][Se]c2c(C(=O)NCCN(CC)CC)c3ccccc3n2C)n(C)c2ccccc12
IC50 [2]: 3.4 µM | IC50 [3]: 1.8 µM | IC50 ([6]; Mus musculus): 19.5 µM

Cn1c([Se][Se]c2c(C(=O)OC(C)(C)C)c3ccccc3n2C)c(C(=O)OC(C)(C)C)c2ccccc21
IC50 [1]: > 100 µM | IC50 [2]: > 31 µM | IC50 [3]: 1.5 µM

CNC(=O)c1c([Se][Se]c2[nH]c3ccccc3c2C(=O)NC)[nH]c2ccccc12
IC50 [2]: 8 µM | IC50 [3]: 2.8 µM | IC50 ([6]; Mus musculus): 1 µM

CCN(CC)CCn1c([Se][Se]c2c(C(=O)NC)c3ccccc3n2CCN(CC)CC)c(C(=O)NC)c2ccccc21
IC50 [2]: 50 µM | IC50 [3]: 1.7 µM

CCN(CC)CCNC(=O)c1c([Se][Se]c2[nH]c3ccccc3c2C(=O)NCCN(CC)CC)[nH]c2ccccc12
IC50 [2]: 12.8 µM | IC50 [3]: 3.6 µM | IC50 ([6]; Mus musculus): 8 µM

N[C@H](Cc1c([Se][Se]c2[nH]c3ccccc3c2C[C@H](N)C(=O)NCc2ccccc2)[nH]c2ccccc12)C(=O)NCc1ccccc1 (stereo in doubt; 33) [listing 1 of 2 here]
Weight change (A-431 [9]): Weight gain

Cn1c([Se][Se]c2c(C(=O)O)c3ccccc3n2C)c(C(=O)O)c2ccccc21
IC50 [2]: 17.4 µM | IC50 [3]: 2.4 µM | IC50 ([6]; Mus musculus): 8 µM

N[C@H](Cc1c([Se][Se]c2[nH]c3ccccc3c2C[C@H](N)C(=O)NCc2ccccc2)[nH]c2ccccc12)C(=O)NCc1ccccc1 (stereo in doubt; 33) [listing 2 of 2 here]
Net cell kill (C6 [10]): -0.2 log10 | IC50 [1]: 0.9 µM | IC50 [11]: 0.57 µM | Weight change (A-431 [12]): -0.2 g | IC50 [13]: 4.2 µM | T-C (A-431 [14]): 10.8 days | IC50 [15]: 0.35 µM | IC50 [2]: 14.1 µM | IC50 [3]: 2 µM | T-C (A-431 [16]): 2.2 days | Net cell kill (A-431 [17]): -0.2 log10 | IC50 [18]: 0.17 µM | Net cell kill (A-431 [19]): -0.4 log10 | Weight change (C6 [20]): -0.9 g | T-C (C6 [21]): 2 days | IC50 [22]: 0.18 µM | IC50 [23]: 0.2 µM | IC50 ([6]; Mus musculus): 0.54 µM

CNC(=O)c1c(SSc2c(C(=O)NC)c3ccccc3n2C)n(C)c2ccccc12
IC50 [1]: 6.9 µM | Ki [4]: 3.9 µM | Ki [7]: 1.4 µM | IC50 [2]: 28.1 µM | IC50 [3]: 6.7 µM | Ki [8]: 8 µM | Ki [5]: 2.3 µM

O=C(NCc1ccccc1)[C@H](Cc1c([Se]c2[nH]c3ccccc3c2C[C@@H](NC(=O)C(F)(F)F)C(=O)NCc2ccccc2)[nH]c2ccccc12)NC(=O)C(F)(F)F
IC50 [1]: > 50 µM | IC50 [2]: > 50 µM | IC50 [3]: > 50 µM
